We go through 28 compounds from ChEMBL document CHEMBL1143630, “Successful in silico discovery of novel nonsteroidal ligands for human sex hormone binding globulin” (J Med Chem, 2005).

Assay [1] deals with T1, Sex hormone-binding globulin (Homo sapiens) (UniProt P04278).
T1 sequence (whole entry): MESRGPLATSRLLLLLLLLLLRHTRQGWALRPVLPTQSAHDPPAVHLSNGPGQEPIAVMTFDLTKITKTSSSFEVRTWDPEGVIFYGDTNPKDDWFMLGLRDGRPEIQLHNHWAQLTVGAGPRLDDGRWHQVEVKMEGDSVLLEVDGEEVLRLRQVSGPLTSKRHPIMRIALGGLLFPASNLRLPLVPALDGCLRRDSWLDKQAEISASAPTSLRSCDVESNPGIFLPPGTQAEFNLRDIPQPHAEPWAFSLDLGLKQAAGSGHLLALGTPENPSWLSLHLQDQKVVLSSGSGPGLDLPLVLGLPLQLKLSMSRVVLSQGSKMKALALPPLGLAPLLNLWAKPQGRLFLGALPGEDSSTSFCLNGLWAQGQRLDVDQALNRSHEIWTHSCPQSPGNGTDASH
Briefly: In vitro inhibition of [3H]DHT binding to human sex hormone-binding globulin (SHBG). Also on record: concentration or dose not given beside the values. The procedure, abridged: (§1)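 Human pregnancy serum diluted 1:200 (about 1 nM SHBG), stripped of endogenous steroid with dextran-coated charcoal, mixed with [3H]DHT at 10 nM. Triplicate test compound added, incubated overnight at room temperature. Dextran-coated charcoal slurry then added for 10 min at 0°C and centrifuged to separate bound from free label. Bound label counted by scintillation and expressed relative to the no-competitor control.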

Assay [2] deals with T1, Sex hormone-binding globulin (Homo sapiens). Briefly: Relative binding affinity towards human sex hormone-binding globulin (SHBG) compared to estradiol. The gist of the method:
as §1

The target in assay [3] is T2, Sex hormone-binding globulin (Homo sapiens, UniProt P04278).
T2 sequence (P04278 whole entry): T1 sequence (whole entry)
Briefly: Inhibitory concentration against [3H]-DHT binding to human sex hormone-binding globulin (SHBG). The procedure, abridged: as §1

Assay [4] concerns the target T1, Sex hormone-binding globulin (Homo sapiens). In words: Relative binding affinity for human sex hormone-binding globulin (SHBG) compared to testosterone. The gist of the method: as §1
For assay [5] the target is unchanged. Briefly: Association […] constant for human sex hormone-binding globulin (SHBG).

Structures are written as SMILES. pIC50: −log10 of the molar value.

With `Cc1c(CC(=O)N[C@@H](C)C(=O)O)c(=O)oc2cc(O)ccc12`, the Reduction in assay [1] was determined as 0%.
The same measure, in the same setting: with `COC(=O)c1ccc(CC(=O)c2ccc(O)cc2O)o1` the figure was 10%.
As to `CC[C@@H](O)c1ccc(OC[C@H](O)CN2CCCCC2)c(OC)c1`, the Reduction in assay [1] worked out at 5%.
In assay [1], `CC1(C)CC2(CC(C)(C)c3cc(O)c(O)cc32)c2cc(O)c(O)cc21` displayed a Reduction of 48%.
The compound `CC(=O)c1c(O)c(C)c(O)c2c1OC1=CC(=O)[C@H](C(C)=O)C(=O)[C@]12C` gave a Reduction in assay [1] of 4%.
In turn, `CC[C@H](NC(=O)Cc1c(C)c2ccc(O)cc2oc1=O)C(=O)O` returned a Reduction in assay [1] of 0%.
Consider `Cc1c(CCC(=O)O)c(=O)oc2c(C)c(O)ccc12`, for which the Reduction in assay [1] came to 46%.
On to `COC(=O)c1cc(CC(=O)c2ccc(O)cc2O)c(C)o1`, for which the Reduction in assay [1] was 0%.
For `C[C@H]1CC[C@@H]2[C@](C)(CO)[C@H](O)CC[C@@]2(C)[C@@]12C[C@@]1(COC(=O)C1)CO2`, the Reduction in assay [1] came out at 9%.
The same measure, in the same setting: with `C[C@H]1CC[C@H]2[C@@](C)(CO)[C@H](O)CC[C@]2(C)[C@@]12CC[C@@](C)(CO)O2` the figure was 6%.
For `COc1cc([C@H]2OC[C@]3(CO)[C@H](C)[C@H]2C(C)=C[C@@H]3C)ccc1O`, the relative binding affinity (RBA) in assay [2] was 2750; in assay [4], 696. In addition, the negative-log IC50 (pIC50) in assay [3] was 4.65. The same compound returned a Ka in assay [5] of 730000 M⁻¹. The same compound had a Reduction in assay [1] of 84%.
Consider `O=C1C=CC2=N[C@@]34CCCC[C@@H]3[C@@H](c3ccc(O)cc3)C=C(c3ccccc3)N4C2=C1`, for which the Reduction in assay [1] worked out at 0%.
`O=C(Cc1ccc(O)cc1)c1ccc(O)cc1O`: the relative binding affinity (RBA) in assay [2] came to 4530; in assay [4], 1150. The compound also gave a pIC50 in assay [3] of 4.87. The compound further yielded a Ka in assay [5] of 1.2e+06 M⁻¹. The compound further displayed a Reduction in assay [1] of 95%.
Take `C[C@H]1CC[C@H]2[C@@](C)(CO)[C@@H](O)CC[C@]2(C)[C@@]12CC[C@](CO)(CC(=O)O)O2`: the Reduction in assay [1] is 2%.
As for `CC1=C[C@@H](C)[C@@]2(CO)CO[C@@H](c3ccc(O)cc3)[C@@H]1[C@H]2C`, the relative binding affinity (RBA) was 493 in assay [2] and 125 in assay [4]. Also, the pIC50 in assay [3] was 3.90. For the same compound, the Ka in assay [5] worked out at 130000 M⁻¹. The Reduction in assay [1] is 56%.
In assay [1], `CN1CCc2cc(O)c(O)cc2[C@H]1Cc1ccc(O)c(O)c1` showed a Reduction of 14%.
On to `COc1cc(/C=C/C(=O)c2c(O)cc(C)oc2=O)ccc1O`, for which the Reduction in assay [1] came to 2%.
Take `C=C1CC[C@H]2[C@](C)(CO)[C@H](O)CC[C@@]2(C)[C@@H]1C/C=C1/C(=O)OC[C@H]1O`: the Reduction in assay [1] came to 7%.
In the case of `O=C1C=CC2=C3c4ccc(O)cc4OC[C@]3(O)CC2=C1`, the Reduction in assay [1] was determined as 27%.
On the same count and under the same terms, in the case of `O=C(/C=C/c1cccnc1)c1ccc(O)cc1` it was 57%.
Still for that read-out and setting: with `C=C1CC[C@H]2[C@](C)(CO)[C@H](O)CC[C@@]2(C)[C@@H]1/C=C/C1=CCOC1=O` the figure was 0%; with `Cc1cc(O)c(C(=O)/C=C/c2ccc(O)c([N+](=O)[O-])c2)c(=O)o1`, 1%; with `CC(=O)Oc1ccc2c(C)c(C[C@H](C)O)c(=O)oc2c1`, 42%.
For `C[C@H]1CC[C@@H]2[C@](C)(CO)[C@H](O)CC[C@@]2(C)[C@]12CC[C@@]1(CCOC1)O2`, the Reduction in assay [1] was found to be 11%.
The compound `O=C1C=CC2=C3c4cc(O)c(O)cc4C[C@@]3(O)COC2=C1O` showed a Reduction in assay [1] of 6%.
Same read-out and setting: with `COc1cc2c(cc1O)CCN(C[C@@H](O)CNCCO)[C@H]2C` the figure was 12%; with `C=C1CC[C@H]2[C@](C)(CO)[C@H](O)CC[C@@]2(C)[C@@H]1C/C=C1/C(=O)OC[C@@H]1O`, 0%; with `O=C(Cc1ccc2cccnc2c1)c1ccc(O)cc1O`, 0%.
